Data as given in paper PMC3000613 (Biochemistry, 2010).

Columns and labels:
[1] = system: MBP-sAnk1_29–155 / GST-Obsc6231–6260; assay type: binding, rat; conditions: for molar excess of peptide over sAnk1 needed to inhibit binding by 50%: binding of GST-Obsc6231–6260 construct to sAnk1, 1 µM MBP-sAnk1, SPR
Outline: (§1)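 Each GST-obscurin fusion was expressed in BL21* pLysS cells (1 mM IPTG, 4 h), affinity-purified, and captured by anti-GST on a CM5 SPR chip. 1 µM MBP-sAnk1 was pre-mixed with synthetic 6316–6345 or 6231–6260 oligopeptide at varying relative molar amounts, then flowed over the chip. Inhibition constant = reciprocal of the peptide:sAnk1 concentration ratio blocking maximal binding by 50%.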

MBP-sAnk1_29–155 [2] = assay: SPR direct binding of GST-obscurin constructs to MBP-sAnk1; parameters: species or system rat; conditions: GST fusion constructs vs MBP-sAnk1_29–155
Outline: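 GST-obscurin constructs, expressed in BL21* pLysS cells (1 mM IPTG, 4 h) and affinity-purified, were captured by anti-GST on a CM5 chip. MBP-sAnk1 was applied over a wide concentration range. Signal from a GST-only chip and a buffer blank was subtracted. Kinetic rate constants and KD came from 1:1 binding model fits.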

[3] = system: MBP-sAnk1_29–155 / GST-Obsc6316–6345; parameters: species or system rat; conditions: binding to GST-Obsc6316–6345
Outline: as §1

MBP-sAnk1_29–155 [4] = assay: SPR competition, oligopeptide inhibition of MBP-sAnk1 binding; parameters: species or system rat; conditions: binding of MBP-sAnk1_29–155 to either GST-Obsc6316–6345 or GST-Obsc6231–6260

Row | molar excess of peptide over sAnk1 needed to inhibit binding by 50% [1] | Ratio of inhibition constants, 6316–6345 to 6231–6260 oligopeptide ([1]; binding to GST-Obsc6231–6260) | Ratio of inhibition constants, 6316–6345 to 6231–6260 oligopeptide [3] | relative inhibition of binding vs 6231–6260 oligopeptide (MBP-sAnk1_29–155 [4]) | Substance | binding to sAnk1 by SPR (in words) (MBP-sAnk1_29–155 [2])
1 | ~ 6 fold molar excess | – | – | – | Obsc6231–6260 oligopeptide: synthetic oligopeptide containing obscurin residues 6231–6260 | –
2 | ~ 2 fold molar excess | 3.29 | 3.00 | ~ 3 fold | Obsc6316–6345 oligopeptide: synthetic oligopeptide containing obscurin residues 6316–6345 (GAAWPGAGTGELLWDVHSHVVRETTQRTYT; UniProt Q5VST9 6316-6345, looked up, fragment) | no significant difference in binding between Obsc6316–6436 and Obsc6316–6345
